Data reported in ChEMBL document CHEMBL4138257, “Long-Lasting and Fast-Acting in Vivo Efficacious Antiplasmodial Azepanylcarbazole Amino Alcohol” (ACS Med Chem Lett, 2017).
In brackets after ≈: the same amount, converted by molar mass. Blank lines part the entries; values can stand above or below the compound they belong to. Activity calls are given as the source filed them. The calls are words filed in the database; no cut-off is given here.

Key:
Plasmodium falciparum [1] = experiment: Antiplasmodial activity against Plasmodium falciparum NF54 infected in human erythrocytes after 72 hrs by [3H]-hypoxanthine incorporation assay; assay type: functional, organism-based
Plasmodium falciparum [2] = experiment: Antiplasmodial activity against Plasmodium falciparum 3D7A infected in red blood cells at 2 times EC90; assay type: functional, organism-based
[3] = Lipophilicity, log P of the compound; assay type: physicochemical; settings: octanol/water
[4] = Octanol-phosphate buffer partition co-efficient, log D of the compound at pH 7.4 after 1 hr by HPLC analysis; assay type: physicochemical
Plasmodium falciparum [5] = experiment: Antiplasmodial activity against Plasmodium falciparum K1 infected in human erythrocytes after 72 hrs by [3H]-hypoxanthine incorporation assay; assay type: functional, organism-based
Plasmodium falciparum [6] = experiment: Antiplasmodial activity against Plasmodium falciparum HB3 infected in human erythrocytes after 72 hrs by [3H]-hypoxanthine incorporation assay; assay type: functional, organism-based
Plasmodium falciparum [7] = experiment: Antiplasmodial activity against Plasmodium falciparum 7G8 infected in human erythrocytes after 72 hrs by [3H]-hypoxanthine incorporation assay; assay type: functional, organism-based
Plasmodium falciparum [8] = experiment: Antiplasmodial activity against Plasmodium falciparum TM90C2B infected in human erythrocytes after 72 hrs by [3H]-hypoxanthine incorporation assay; assay type: functional, organism-based
Plasmodium falciparum [9] = experiment: Antiplasmodial activity against Plasmodium falciparum D6 infected in human erythrocytes after 72 hrs by [3H]-hypoxanthine incorporation assay; assay type: functional, organism-based
Plasmodium falciparum [10] = experiment: Antiplasmodial activity against Plasmodium falciparum V1/S infected in human erythrocytes after 72 hrs by [3H]-hypoxanthine incorporation assay; assay type: functional, organism-based
Plasmodium falciparum [11] = experiment: Antiplasmodial activity against Plasmodium falciparum Dd2 infected in human erythrocytes after 72 hrs by [3H]-hypoxanthine incorporation assay; assay type: functional, organism-based
Plasmodium falciparum [12] = experiment: Antiplasmodial activity against Plasmodium falciparum FCB infected in human erythrocytes after 72 hrs by [3H]-hypoxanthine incorporation assay; assay type: functional, organism-based
[13] = Ratio of EC50 for Plasmodium falciparum K1 infected in human erythrocytes to EC50 for Plasmodium falciparum NF54 infected in human erythrocytes; assay type: functional
[14] = Ratio of EC50 for Plasmodium falciparum HB3 infected in human erythrocytes to EC50 for Plasmodium falciparum NF54 infected in human erythrocytes; assay type: functional
[15] = Ratio of EC50 for Plasmodium falciparum 7G8 infected in human erythrocytes to EC50 for Plasmodium falciparum NF54 infected in human erythrocytes; assay type: functional
[16] = Ratio of EC50 for Plasmodium falciparum TM90C2B infected in human erythrocytes to EC50 for Plasmodium falciparum NF54 infected in human erythrocytes; assay type: functional
[17] = Ratio of EC50 for Plasmodium falciparum D6 infected in human erythrocytes to EC50 for Plasmodium falciparum NF54 infected in human erythrocytes; assay type: functional
[18] = Ratio of EC50 for Plasmodium falciparum V1/S infected in human erythrocytes to EC50 for Plasmodium falciparum NF54 infected in human erythrocytes; assay type: functional
[19] = Ratio of EC50 for Plasmodium falciparum Dd2 infected in human erythrocytes to EC50 for Plasmodium falciparum NF54 infected in human erythrocytes; assay type: functional
[20] = Ratio of EC50 for Plasmodium falciparum FCB infected in human erythrocytes to EC50 for Plasmodium falciparum NF54 infected in human erythrocytes; assay type: functional
Plasmodium falciparum [21] = experiment: Ratio of EC90 for Plasmodium falciparum NF54 infected in human erythrocytes to EC50 for Plasmodium falciparum NF54 infected in human erythrocytes; assay type: functional
Plasmodium falciparum [22] = experiment: Antiplasmodial activity against Plasmodium falciparum 3D7A infected in red blood cells assessed as log reduction in parasite viability at 10 times EC50 after 48 hrs by [3H]-hypoxanthine incorporation assay; assay type: functional
Summary of the method: (§1)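 In vitro parasite reduction ratio (PRR) assay on P. falciparum 3D7A-infected erythrocytes exposed to drug at 10× or 3× EC50. Viability of treated parasites was measured by limiting serial dilution followed by monitoring of re-growth. Killing was expressed as log-unit reduction in viable parasites after 48 h.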

Plasmodium falciparum [23] = experiment: Antiplasmodial activity against Plasmodium falciparum 3D7A infected in red blood cells assessed as log reduction in parasite viability at 3 times EC50 after 48 hrs by [3H]-hypoxanthine incorporation assay; assay type: functional; summary of the method: as §1
Plasmodium falciparum [24] = experiment: Antiplasmodial activity against schizont stage of Plasmodium falciparum 3D7A infected in red blood cells assessed as reduction in parasite viability at 3 to 10 times EC50 after 48 hrs by [3H]-hypoxanthine incorporation assay relative to ring stage; assay type: functional
[25] = Dissociation constant, pKa of the compound at pH 1.5; assay type: physicochemical
[26] = Kinetic solubility of the compound in PBS at pH 7.4 after 24 hrs by HPLC analysis; assay type: physicochemical; settings: read-out: Kinetic_solubility
[27] = Kinetic solubility of the compound in FaSSIF at pH 6.5 after 24 hrs by HPLC analysis; assay type: physicochemical; settings: read-out: Kinetic_solubility
[28] = Kinetic solubility of the compound in FeSSIF at pH 5 after 24 hrs by HPLC analysis; assay type: physicochemical; settings: read-out: Kinetic_solubility
[29] = Intrinsic clearance in human microsomes assessed per mg protein; assay type: ADME, Microsome
[30] = Intrinsic clearance in mouse microsomes assessed per mg protein; assay type: ADME, Microsome
[31] = Intrinsic clearance in rat microsomes assessed per mg protein; assay type: ADME, Microsome
[32] = Intrinsic clearance in monkey microsomes assessed per mg protein; assay type: ADME, Macaca mulatta, Microsome; settings: rhesus monkey
[33] = Intrinsic clearance in dog microsomes assessed per mg protein; assay type: ADME, Canis lupus familiaris, Microsome
[34] = Apparent permeability of the compound in human Caco2 cells at 20 uM after 4 hrs in presence of human plasma by LC-MS analysis; assay type: ADME, cell-based; settings: Caco-2
Summary of the method: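 Caco-2 permeability measured with human plasma in both donor and acceptor compartments to reduce non-specific binding. Papp corrected for the unbound concentration under these conditions; efflux ratio also reported.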

[35] = Efflux ratio of apparent permeability from basolateral to apical side over apical to basolateral side in human Caco2 cells at 20 uM after 4 hrs in presence of human plasma by LC-MS analysis; assay type: ADME, cell-based; settings: Caco-2
Summary of the method: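 Caco-2 permeability was run with human plasma on both donor and acceptor sides to reduce non-specific binding. Apparent permeability (Papp, ×10^-6 cm/s) was corrected for the unbound concentration, and an efflux ratio was reported.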

[36] = Fraction unbound in human plasma at 1000 ng/mL by LC-MS analysis; assay type: ADME, cell-free
[37] = Fraction unbound in dog plasma at 1000 ng/mL by LC-MS analysis; assay type: ADME, cell-free, Canis lupus familiaris
[38] = Fraction unbound in rat plasma at 1000 ng/mL by LC-MS analysis; assay type: ADME, cell-free
[39] = Fraction unbound in mouse plasma at 1000 ng/mL by LC-MS analysis; assay type: ADME, cell-free
[40] = Ratio of drug uptake in human blood to plasma; assay type: ADME; settings: blood and plasma
[41] = Ratio of drug uptake in mouse blood to plasma; assay type: ADME; settings: blood and plasma
[42] = Stability in human hepatocytes assessed as parent compound remaining after 5 hrs; assay type: ADME, cell-based, Hepatocyte; settings: read-out: Stability
Summary of the method: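 Human hepatocyte incubation extended to 5 h; parent remaining and metabolite formation assessed.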

[43] = Half life in CD1 mouse at 0.5 mg/kg, po measured for 14 days; assay type: ADME, organism-based; settings: in vivo
Summary of the method: (§2)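 Single po administration, mouse dose 0.5 mg·kg-1; plasma concentrations followed to obtain Cmax time and half-life. Bioavailability derived against single iv dosing.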

[44] = Clearance in CD1 mouse at 0.2 mg/kg, iv measured for 14 days; assay type: ADME, organism-based; settings: in vivo
Summary of the method: (§3)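 Single iv administration, mouse dose 0.2 mg·kg-1. CL reported in L/h/kg and as % liver blood flow; Vss in L/kg.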

[45] = Volume of distribution at steady state in CD1 mouse at 0.2 mg/kg, iv measured for 14 days; assay type: ADME, organism-based; settings: in vivo, read-out: Vdss; summary of the method: as §3
[46] = Oral bioavailability in CD1 mouse at 0.5 mg/kg measured for 14 days; assay type: ADME, organism-based; settings: in vivo; summary of the method: as §2
[47] = Half life in rat at 0.5 mg/kg, po measured for 14 days; assay type: ADME, organism-based; settings: in vivo
[48] = Oral bioavailability in dog at 0.5 mg/kg measured for 14 days; assay type: ADME, organism-based, Canis lupus familiaris; settings: in vivo
[49] = Oral bioavailability in rat at 0.5 mg/kg measured for 14 days; assay type: ADME, organism-based; settings: in vivo
[50] = Half life in dog at 0.5 mg/kg, po measured for 14 days; assay type: ADME, organism-based, Canis lupus familiaris; settings: in vivo; summary of the method: as §2
[51] = Clearance in dog at 0.2 mg/kg, iv measured for 14 days; assay type: ADME, organism-based, Canis lupus familiaris; settings: in vivo; summary of the method: as §3
[52] = Tmax in CD1 mouse at 0.5 mg/kg, po measured for 14 days; assay type: ADME, organism-based; settings: in vivo; summary of the method: as §2
[53] = Protein binding in brain (unknown origin); assay type: ADME, tissue-based; settings: read-out: PB
Plasmodium falciparum [54] = experiment: Antiplasmodial activity against Plasmodium falciparum 3D7 infected in human erythrocytes engrafted in NOD-SCID IL-2Rgamma null mouse assessed as reduction in blood parasitemia at 10 to 30 mg/kg, po administered as single dose via gavage measured on day 4 post treatment by flow cytometry; assay type: functional, organism-based
Summary of the method: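 Human-erythrocyte-engrafted SCID mice infected with P. falciparum 3D7 received one oral dose (1, 3, 10 or 30 mg·kg-1) on day 3 post-infection. Parasitemia was followed by flow cytometry, with a quantification limit of 0.01; vehicle controls n=3.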

Plasmodium falciparum [55] = experiment: Antiplasmodial activity against Plasmodium falciparum 3D7 infected in human erythrocytes engrafted in NOD-SCID IL-2Rgamma null mouse assessed as reduction in blood parasitemia administered as single dose via oral gavage […] by flow cytometry; assay type: functional; settings: 3D7, po
Summary of the method: (§4)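 SCID mice engrafted with human erythrocytes, infected with P. falciparum 3D7; single oral dose of 1, 3, 10 or 30 mg·kg-1 given day 3 after infection. Parasitemia measured by flow cytometry, lower limit of quantification 0.01; vehicle group n=3; chloroquine positive control. ED90 and AUC_ED90 are taken as the reduction at day 7 after infection versus vehicle-treated mice.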

Plasmodium falciparum [56] = experiment: Antiplasmodial activity against Plasmodium falciparum 3D7 infected in human erythrocytes engrafted in NOD-SCID IL-2Rgamma null mouse assessed as reduction in peripheral blood parasitemia administered as single dose via oral gavage measured on […] by flow cytometry; assay type: functional, organism-based; summary of the method: as §4
[57] = Cmax in NOD-SCID IL-2Rgamma null mouse at 10 mg/kg measured up to 5 days; assay type: ADME, organism-based; set-up: dose 10 mg/kg; settings: in vivo
[58] = target: Voltage-gated inwardly rectifying potassium channel KCNH2 (Homo sapiens, UniProt Q12809); experiment: Inhibition of human ERG
Sequence of Voltage-gated inwardly rectifying potassium channel KCNH2 (Q12809 whole entry): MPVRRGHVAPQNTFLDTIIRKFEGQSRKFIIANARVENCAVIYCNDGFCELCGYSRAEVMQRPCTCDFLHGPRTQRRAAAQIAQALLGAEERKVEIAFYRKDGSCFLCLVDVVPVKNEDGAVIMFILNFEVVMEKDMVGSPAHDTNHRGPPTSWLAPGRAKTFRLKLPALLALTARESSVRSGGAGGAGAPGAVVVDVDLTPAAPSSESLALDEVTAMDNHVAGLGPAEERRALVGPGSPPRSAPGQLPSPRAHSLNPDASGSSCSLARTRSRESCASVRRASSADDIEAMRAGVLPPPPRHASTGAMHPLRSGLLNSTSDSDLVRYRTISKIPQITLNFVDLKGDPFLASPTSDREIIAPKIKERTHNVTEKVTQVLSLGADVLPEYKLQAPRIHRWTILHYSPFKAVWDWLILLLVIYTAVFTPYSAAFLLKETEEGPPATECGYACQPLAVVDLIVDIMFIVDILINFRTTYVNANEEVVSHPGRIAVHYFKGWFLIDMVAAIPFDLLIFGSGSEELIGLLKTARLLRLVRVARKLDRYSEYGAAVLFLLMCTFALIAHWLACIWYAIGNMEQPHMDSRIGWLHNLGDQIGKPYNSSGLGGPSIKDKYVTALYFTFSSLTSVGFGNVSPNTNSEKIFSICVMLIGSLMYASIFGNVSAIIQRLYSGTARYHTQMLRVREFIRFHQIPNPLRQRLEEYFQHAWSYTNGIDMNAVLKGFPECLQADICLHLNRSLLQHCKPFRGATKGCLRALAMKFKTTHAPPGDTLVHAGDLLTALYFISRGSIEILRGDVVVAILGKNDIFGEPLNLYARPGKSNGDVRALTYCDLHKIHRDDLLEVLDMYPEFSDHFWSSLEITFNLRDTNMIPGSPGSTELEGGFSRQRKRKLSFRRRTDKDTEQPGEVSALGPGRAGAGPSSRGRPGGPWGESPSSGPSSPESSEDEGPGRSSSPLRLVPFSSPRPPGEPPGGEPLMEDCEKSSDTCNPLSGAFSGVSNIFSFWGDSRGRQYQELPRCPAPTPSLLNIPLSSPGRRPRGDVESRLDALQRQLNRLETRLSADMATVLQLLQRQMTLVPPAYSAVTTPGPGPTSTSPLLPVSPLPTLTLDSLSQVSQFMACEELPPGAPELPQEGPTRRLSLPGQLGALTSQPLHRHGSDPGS

EC50 (Plasmodium falciparum [1]; Plasmodium falciparum, NF54): 2.4 nM | logP [3]: 4.6 | logD at 1 h [4]: 4.1 | EC50 (Plasmodium falciparum [5]): 0.7 nM | EC50 (Plasmodium falciparum [6]): 2.1 nM | EC50 (Plasmodium falciparum [7]): 0.4 nM | EC50 (Plasmodium falciparum [8]): 3 nM | EC50 (Plasmodium falciparum [9]): 3.4 nM | EC50 (Plasmodium falciparum [10]): 1.3 nM | EC50 (Plasmodium falciparum [11]): 3.2 nM | EC50 (Plasmodium falciparum [12]): 3 nM | pKa [25]: 8.05 | solubility kinetic at 24 h [26]: 1.5 µg/mL (≈ 3.6 µM) | solubility kinetic at 24 h [27]: 10 µg/mL (≈ 24 µM) | solubility kinetic at 24 h [28]: 83.5 µg/mL (≈ 201 µM) | microsomal CLint [29]: < 10 µL/min/mg | microsomal CLint [30]: < 10 µL/min/mg | microsomal CLint [31]: < 10 µL/min/mg | microsomal CLint [32]: < 10 µL/min/mg | microsomal CLint [33]: < 10 µL/min/mg | Papp at 4 h, 20 µM [34]: 120 ×10⁻⁶ cm/s | efflux ratio at 4 h, 20 µM [35]: 0.8 | fraction unbound at 1000 ng/mL [36]: 0.035 | fraction unbound at 1000 ng/mL [37]: 0.013 | fraction unbound at 1000 ng/mL [38]: 0.025 | fraction unbound at 1000 ng/mL [39]: 0.026 | blood plasma ratio [40]: 1.5 | blood plasma ratio [41]: 1.6 | remaining at 5 h [42]: 96% | half-life [43]: 86 h | clearance [44]: 2.6 mL/min/kg | Vd [45]: 10 L/kg | bioavailability [46]: 97% | half-life [47]: 160 h | bioavailability [48]: 100% | bioavailability [49]: 72% | half-life [50]: 69 h | clearance [51]: 2.98 mL/min/kg | Tmax [52]: 6 h | fraction unbound [53]: < 0.001 | Cmax [57]: 1000 nM
Structure (SMILES): O[C@H]1CNCCC[C@@H]1n1c2ccc(C(F)(F)F)cc2c2cc(C(F)(F)F)ccc21
fEC50 (Plasmodium falciparum [1]): 0.17 nM | Activity (Plasmodium falciparum [2]): Active | Ratio EC50 [13]: 0.3 | Ratio EC50 [14]: 0.9 | Ratio EC50 [15]: 0.2 | Ratio EC50 [16]: 1.2 | Ratio EC50 [17]: 1.4 | Ratio EC50 [18]: 0.5 | Ratio EC50 [19]: 1.3 | Ratio EC50 [20]: 1.3 | fold change (FC) (Plasmodium falciparum [21]): 2 | FC (Plasmodium falciparum [22]): 4.8 | FC (Plasmodium falciparum [23]): 4.5 | fold change (FC) (Plasmodium falciparum [24]): 2 | Activity (Plasmodium falciparum [54]): Active | ED90 (Plasmodium falciparum [55]): 3.6 mg/kg | AUCED90 (Plasmodium falciparum [56]): 2.2 µg.hr/ml/day | IC50 [58]: 1180 nM

Structure (SMILES): CCN(CC)CCCC(C)Nc1ccnc2cc(Cl)ccc12 (stereo unspecified) [CHLOROQUINE]
ED50 (Plasmodium falciparum [55]): 2.8 mg/kg

pKa [25]: 8.05
Structure (SMILES): C1CCCNCC1 [AZEPANE]
